The nature of series [1]: Cytotoxicity against human IMR90 cells assessed as cell viability at 10 uM after 2 days by Alamar Blue assay relative to control. The series is classed as cell-based. Conditions: IMR-90 cells, read-out: Activity. In outline:
(§1)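 Resazurin (AlamarBlue) read-out of residual metabolic activity. A549 grown in DMEM/F-12 Kaighn's and IMR 90 in MEM/EBSS, both with 10% heat-inactivated FBS, penicillin/streptomycin and 2 mM L-glutamine. Seeded at 2 × 10^3 cells/well, held 24 h at 37 °C in 5% CO2, then exposed to 10 μM final for 2 days. Controls: 1.5 mM H2O2 and 10 μg/ml actinomycin D.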

Series [2] concerns Staphylococcus aureus. Briefly: Antibacterial activity against tetracycline-resistant Staphylococcus aureus R2507 assessed as growth inhibition. The format is functional.
The nature of series [3]: Cytotoxicity against human A549 cells assessed as cell viability at 10 uM after 2 days by Alamar Blue assay relative to control. The series is classed as cell-based. As to conditions: read-out: Activity. In outline: as §1
Series [4] relates to Escherichia coli. Briefly: Antibacterial activity against tetracycline-sensitive Escherichia coli ATCC 25922 assessed as growth inhibition. The format is functional.
Series [5] deals with Escherichia coli. Briefly: Antibacterial activity against tetracycline-resistant Escherichia coli 1-849 assessed as growth inhibition. The series is classed as functional.
Series [6] in a line: Stability of the compound in DMSO at -20 degC at 3 mM after 12 months by HPLC analysis. The series is classed as physicochemical. Conditions: 8766 h, 3000 µM.

≈ marks a conversion by molar mass, not a printed value.

In the case of `C=CCOC(=O)N[C@H]1C(N(CC(=O)Nc2ccc3c(c2O)C(=O)C2=C(O)[C@]4(O)C(=O)C(C(N)=O)=C(O)[C@@H](N(C)C)[C@@H]4[C@@H](O)[C@@H]2[C@H]3C)OC)O[C@H](CO)[C@@H](O)[C@@H]1O` (mixture of isomers), the viability at 48 h, 10 µM in series [1] was 97.6%; in series [3] it was 98.8%. For the same molecule, the MIC (usually the least concentration at which growth counts as inhibited) in series [2] was 8 µg/mL; in series [4], 8 µg/mL; in series [5], 16 µg/mL.

`CON(CC(=O)Nc1ccc2c(c1O)C(=O)C1=C(O)[C@]3(O)C(=O)C(C(N)=O)=C(O)[C@@H](N(C)C)[C@@H]3[C@@H](O)[C@@H]1[C@H]2C)C1OC[C@H](O)[C@@H]1O` (mixture of isomers): the results for the viability at 48 h, 10 µM in series [1] and in series [3] were 99.3% and 98.2%, respectively. Besides, the MIC stood at 32 µg/mL in series [2], 4 µg/mL in series [4] and 64 µg/mL in series [5].

`C[C@H]1c2ccc(N)c(O)c2C(=O)C2=C(O)[C@]3(O)C(=O)C(C(N)=O)=C(O)[C@@H](N(C)C)[C@@H]3[C@@H](O)[C@@H]21`: the MIC stood at 4 µg/mL (≈ 8.71 µM) in series [2], 1 µg/mL (≈ 2.18 µM) in series [4] and 2 µg/mL (≈ 4.35 µM) in series [5].

`C[C@H]1c2cccc(O)c2C(=O)C2=C(O)[C@]3(O)C(=O)C(C(N)=O)=C(O)[C@@H](N(C)C)[C@@H]3[C@@H](O)[C@@H]21.O` [DOXYCYCLINE]: the MIC in series [2] was 2 µg/mL; in series [4], 1 µg/mL; in series [5] it was 8 µg/mL.

With `CON(CC(=O)Nc1ccc2c(c1O)C(=O)C1=C(O)[C@]3(O)C(=O)C(C(N)=O)=C(O)[C@@H](N(C)C)[C@@H]3[C@@H](O)[C@@H]1[C@H]2C)[C@@H]1O[C@H](CO)[C@@H](O)[C@H](O)[C@H]1N`, the values for the viability at 48 h, 10 µM in series [1] and in series [3] were 102% and 95.6%, respectively. Also, the MIC in series [2] turned out to be 32 µg/mL (≈ 45.2 µM); in series [4], 8 µg/mL (≈ 11.3 µM); in series [5], 32 µg/mL (≈ 45.2 µM).

As for `CON(CC(=O)Nc1ccc2c(c1O)C(=O)C1=C(O)[C@]3(O)C(=O)C(C(N)=O)=C(O)[C@@H](N(C)C)[C@@H]3[C@@H](O)[C@@H]1[C@H]2C)C1O[C@H](CO)[C@@H](O)[C@H](O)[C@@H]1N` (mixture of isomers), the values for the viability at 48 h, 10 µM in series [1] and in series [3] were 98.9% and 97.1%, respectively. The MIC was 32 µg/mL in series [2], 4 µg/mL in series [4] and 32 µg/mL in series [5].

Take `CON(CC(=O)Nc1ccc2c(c1O)C(=O)C1=C(O)[C@]3(O)C(=O)C(C(N)=O)=C(O)[C@@H](N(C)C)[C@@H]3[C@@H](O)[C@@H]1[C@H]2C)C1O[C@H](CO)[C@@H](O)[C@H](OC(C)C(=O)O)[C@H]1NC(C)=O` (mixture of isomers): the figures for the viability at 48 h, 10 µM in series [1] and in series [3] were 104% and 97.7%, respectively. Also, the results for the MIC in series [2], in series [4] and in series [5] were 16 µg/mL, 8 µg/mL and 32 µg/mL, respectively.

`CONCC(=O)Nc1ccc2c(c1O)C(=O)C1=C(O)[C@]3(O)C(=O)C(C(N)=O)=C(O)[C@@H](N(C)C)[C@@H]3[C@@H](O)[C@@H]1[C@H]2C`: the viability at 48 h, 10 µM was 99.2% in series [1] and 95.9% in series [3]. Besides, the MIC in series [2] amounted to 4 µg/mL (≈ 7.32 µM); in series [4] it was 4 µg/mL (≈ 7.32 µM); in series [5], 8 µg/mL (≈ 14.6 µM).

`CON(CC(=O)Nc1ccc2c(c1O)C(=O)C1=C(O)[C@]3(O)C(=O)C(C(N)=O)=C(O)[C@@H](N(C)C)[C@@H]3[C@@H](O)[C@@H]1[C@H]2C)[C@H]1CC[C@H](N(C)C)[C@@H](C)O1`: the viability at 48 h, 10 µM in series [1] stood at 101%; in series [3], 96.9%. In addition, the MIC stood at 16 µg/mL (≈ 23.3 µM) in series [2], 4 µg/mL (≈ 5.82 µM) in series [4] and 32 µg/mL (≈ 46.5 µM) in series [5].

Consider `CON(CC(=O)Nc1ccc2c(c1O)C(=O)C1=C(O)[C@]3(O)C(=O)C(C(N)=O)=C(O)[C@@H](N(C)C)[C@@H]3[C@@H](O)[C@@H]1[C@H]2C)C1OC[C@@H](O)[C@@H](O)[C@@H]1O` (mixture of isomers), for which the viability at 48 h, 10 µM in series [1] was 102%; in series [3], 97.2%. Further, the MIC was found to be 32 µg/mL in series [2], 8 µg/mL in series [4] and 64 µg/mL in series [5].

In the case of `CON(CC(=O)Nc1ccc2c(c1O)C(=O)C1=C(O)[C@]3(O)C(=O)C(C(N)=O)=C(O)[C@@H](N(C)C)[C@@H]3[C@@H](O)[C@@H]1[C@H]2C)[C@H]1O[C@H](CO)[C@@H](O)[C@H](O)[C@H]1N`, the results for the viability at 48 h, 10 µM in series [1] and in series [3] were 94.6% and 99.1%, respectively. In addition, the MIC in series [2], in series [4] and in series [5] was 4 µg/mL (≈ 5.65 µM) each time. Besides, in series [6], the Stability result is on record as “Stable”.

As to `CON(CC(=O)Nc1ccc2c(c1O)C(=O)C1=C(O)[C@]3(O)C(=O)C(C(N)=O)=C(O)[C@@H](N(C)C)[C@@H]3[C@@H](O)[C@@H]1[C@H]2C)[C@@H]1O[C@H](CO)[C@@H](O)[C@H](O)[C@H]1NC(=O)C(F)(F)F`, the figures for the viability at 48 h, 10 µM in series [1] and in series [3] were 109% and 98.7%, respectively. The values for the MIC in series [2], in series [4] and in series [5] were 16 µg/mL (≈ 19.9 µM), 4 µg/mL (≈ 4.98 µM) and 32 µg/mL (≈ 39.8 µM), respectively.

For the origin of these results see ChEMBL document CHEMBL2417477, “Synthesis and antibacterial activity of doxycycline neoglycosides” (J Nat Prod, 2013).
